Reference: ChEMBL document CHEMBL1151733, “Pirinixic acid derivatives as novel dual inhibitors of microsomal prostaglandin E2 synthase-1 and 5-lipoxygenase” (J Med Chem, 2008)
Active and inactive are the calls of the source. The calls are words filed in the database; no cut-off is given here.

Experiments:
[1] = target: T1, Prostaglandin G/H synthase 2 (Homo sapiens, UniProt P35354); assay: Inhibition of human recombinant COX2
T1 sequence (P35354 whole entry): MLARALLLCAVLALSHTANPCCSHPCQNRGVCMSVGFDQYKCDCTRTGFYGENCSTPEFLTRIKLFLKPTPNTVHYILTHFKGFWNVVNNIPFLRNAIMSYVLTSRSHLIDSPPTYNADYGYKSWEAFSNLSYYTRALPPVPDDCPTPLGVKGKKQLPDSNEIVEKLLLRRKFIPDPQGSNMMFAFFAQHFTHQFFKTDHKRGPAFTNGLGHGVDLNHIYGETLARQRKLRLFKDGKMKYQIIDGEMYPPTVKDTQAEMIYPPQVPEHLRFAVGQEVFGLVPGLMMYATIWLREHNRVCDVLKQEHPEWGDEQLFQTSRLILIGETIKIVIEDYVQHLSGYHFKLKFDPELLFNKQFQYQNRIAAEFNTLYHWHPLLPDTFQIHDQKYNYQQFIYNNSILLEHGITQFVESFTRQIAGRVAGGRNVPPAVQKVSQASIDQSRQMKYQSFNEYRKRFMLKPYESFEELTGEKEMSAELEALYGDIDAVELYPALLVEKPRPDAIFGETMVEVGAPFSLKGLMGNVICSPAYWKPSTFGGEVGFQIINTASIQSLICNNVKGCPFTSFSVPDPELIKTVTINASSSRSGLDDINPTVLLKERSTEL
Procedure, shortened: (§1)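 Ovine COX-1 (50 units) or human recombinant COX-2 (20 units) in 100 mM Tris pH 8 with 5 mM glutathione, 5 µM hemoglobin and 100 µM EDTA. Compound preincubation 5 min at 4 °C, then prewarming 60 s at 37 °C. AA added at 5 µM for COX-1 or 2 µM for COX-2, reacted 5 min at 37 °C. 12-HHT extracted and quantified by HPLC. Mean ± SE, n = 3.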

[2] = target: T2, Prostaglandin E synthase (Homo sapiens) (UniProt O14684); assay: Inhibition of PGES1 in human A549 cell microsome assessed as PGE2 formation at 10 uM by cell-free assay relative to control; parameters: scale not given: the % may be the effect or the level left
T2 sequence (whole entry): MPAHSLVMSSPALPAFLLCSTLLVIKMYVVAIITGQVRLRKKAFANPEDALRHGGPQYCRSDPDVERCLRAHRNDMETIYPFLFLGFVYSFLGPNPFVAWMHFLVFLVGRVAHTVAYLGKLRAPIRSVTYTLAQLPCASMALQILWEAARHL
Procedure, shortened: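 Microsomes from A549 cells grown with IL-1β (1 ng/mL, 72 h), diluted in 0.1 M potassium phosphate pH 7.4 with 2.5 mM glutathione. Compound or DMSO added 15 min before PGH₂ (20 µM final). Reaction ran 1 min at 4 °C and was stopped with FeCl₂/citric acid. PGE₂ isolated by C18 SPE, then RP-HPLC with UV at 195 nm against 11β-PGE₂ internal standard.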

[3] = target: T3, Prostaglandin G/H synthase 1 (Ovis aries, UniProt P05979); assay: Inhibition of ovine COX1; procedure, shortened: as §1
T3 sequence (P05979 whole entry): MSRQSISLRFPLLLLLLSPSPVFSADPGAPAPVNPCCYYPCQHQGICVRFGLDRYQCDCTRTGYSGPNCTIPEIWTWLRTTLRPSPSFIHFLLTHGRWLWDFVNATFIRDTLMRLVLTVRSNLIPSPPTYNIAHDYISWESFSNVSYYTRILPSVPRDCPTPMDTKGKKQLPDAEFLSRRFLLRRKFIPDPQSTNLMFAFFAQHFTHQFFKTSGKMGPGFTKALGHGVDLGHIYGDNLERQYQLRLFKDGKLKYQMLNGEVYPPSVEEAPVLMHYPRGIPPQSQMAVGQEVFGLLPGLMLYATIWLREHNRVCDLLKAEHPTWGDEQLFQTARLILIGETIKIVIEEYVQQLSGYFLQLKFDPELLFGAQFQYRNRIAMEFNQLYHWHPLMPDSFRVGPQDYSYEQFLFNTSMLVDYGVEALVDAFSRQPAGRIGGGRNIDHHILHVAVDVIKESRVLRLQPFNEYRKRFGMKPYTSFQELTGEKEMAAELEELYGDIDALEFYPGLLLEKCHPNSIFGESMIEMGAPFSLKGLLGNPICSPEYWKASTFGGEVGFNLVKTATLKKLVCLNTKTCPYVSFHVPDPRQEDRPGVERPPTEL

[4] = target: T4, Polyunsaturated fatty acid 5-lipoxygenase (Homo sapiens, UniProt P09917); assay: Inhibition of human recombinant 5-LO expressed in Escherichia coli by cell-free assay
T4 sequence (P09917 whole entry): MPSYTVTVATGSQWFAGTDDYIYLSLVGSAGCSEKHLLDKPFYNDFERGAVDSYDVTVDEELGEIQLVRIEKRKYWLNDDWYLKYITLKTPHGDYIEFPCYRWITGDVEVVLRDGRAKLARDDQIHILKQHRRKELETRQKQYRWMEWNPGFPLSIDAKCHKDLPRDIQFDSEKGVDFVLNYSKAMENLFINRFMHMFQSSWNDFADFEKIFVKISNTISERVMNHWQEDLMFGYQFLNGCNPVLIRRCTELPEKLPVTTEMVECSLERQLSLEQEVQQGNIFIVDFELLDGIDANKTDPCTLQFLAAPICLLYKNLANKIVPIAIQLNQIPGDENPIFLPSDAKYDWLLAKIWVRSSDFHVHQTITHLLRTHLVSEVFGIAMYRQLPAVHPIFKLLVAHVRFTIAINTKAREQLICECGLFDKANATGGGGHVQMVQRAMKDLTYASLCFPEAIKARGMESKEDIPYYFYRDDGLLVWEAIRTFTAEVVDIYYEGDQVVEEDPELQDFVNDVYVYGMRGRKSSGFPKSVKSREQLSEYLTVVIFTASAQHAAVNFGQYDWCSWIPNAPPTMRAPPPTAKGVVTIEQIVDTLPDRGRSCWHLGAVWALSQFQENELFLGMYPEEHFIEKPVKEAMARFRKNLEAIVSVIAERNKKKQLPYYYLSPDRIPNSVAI
Procedure, shortened: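 Human 5-LO expressed in E. coli MV1190 (pT3-5LO) at 27 °C, partially purified from the 100000g lysate supernatant. Held in PBS pH 7.4 with 1 mM EDTA and 1 mM ATP with compound for 10 min at 4 °C, warmed 30 s at 37 °C, then started with 2 mM CaCl₂ plus 20 µM AA. After 10 min at 37 °C, stopped with cold methanol; products measured by HPLC.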

[5] = target: T5, Polyunsaturated fatty acid 5-lipoxygenase (Homo sapiens) (UniProt P09917); assay: Inhibition of 5-LO in human PMNL cells at 10 uM relative to control; assay type: cell-based; parameters: scale not given: the % may be the effect or the level left
T5 sequence (whole entry): T4 sequence (P09917 whole entry)
Procedure, shortened: (§2)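 Freshly isolated human PMNL from leukocyte concentrates of healthy donors, 5 × 10⁶ cells/mL in PBS pH 7.4 with 1 mg/mL glucose and 1 mM CaCl₂. Preincubated with compound 15 min at RT, then stimulated with 2.5 µM A23187 plus 20 µM AA for 10 min at 37 °C. Stopped with methanol; LTB₄, its all-trans isomers and 5-H(P)ETE quantified by HPLC with PGB₁ internal standard.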

[6] = target: T6, Prostaglandin G/H synthase 1 (Ovis aries) (UniProt P05979); assay: Inhibition of ovine COX1 assessed as remaining activity at 10 uM relative to control; procedure, shortened: as §1
T6 sequence (whole entry): T3 sequence (P05979 whole entry)

[7] = target: T7, Prostaglandin G/H synthase 2 (Homo sapiens) (UniProt P35354); assay: Inhibition of human recombinant COX2 assessed as remaining activity at 10 uM relative to control; procedure, shortened: as §1
T7 sequence (whole entry): T1 sequence (P35354 whole entry)

[8] = target: T4, Polyunsaturated fatty acid 5-lipoxygenase; assay: Inhibition of 5-LO in PMNL cells; assay type: cell-based; procedure, shortened: as §2

| IC50 [1] [µM] | Activity [2] | IC50 [3] [µM] | IC50 [4] [µM] | Activity [5] [%] | Activity [6] [%] | Activity [7] [%] | IC50 [8] [µM] | SMILES |
| --- | --- | --- | --- | --- | --- | --- | --- | --- |
| > 10 | 85.7% | > 10 |  |  |  |  |  | CCCCCCC(Sc1nc(Cl)cc(NCc2ccc3ncccc3c2)n1)C(=O)O (configuration not stated) |
| > 10 | 36.8% | > 10 | 0.8 | 2.8 |  |  |  | CCCCCC[C@@H](Sc1nc(Cl)cc(Nc2ccc(-c3ccc(C#N)cc3)cc2)n1)C(=O)O |
| > 10 | 31.9% | > 10 | 6.5 |  | 75.2 | 62 |  | CCCCCCC(Sc1nc(Cl)cc(Nc2cccc(C)c2C)n1)C(=O)O (configuration not stated) |
| > 10 | inactive | > 10 |  | 80.2 |  |  |  | CCCCCCC(Sc1nc(Cl)cc(NCc2ccc(-c3ccccc3)cc2)n1)C(=O)OCC (configuration not stated) |
| > 10 | 23% | > 10 | 1.5 | 2.8 |  |  |  | CCCCCC[C@H](Sc1nc(Cl)cc(Nc2ccc(-c3ccc(C#N)cc3)cc2)n1)C(=O)O |
| > 10 | 70% | > 10 |  | 16.1 |  |  |  | CCCCCCC(Sc1nc(Cl)cc(NCCc2ccccc2)n1)C(=O)O (configuration not stated) |
| > 10 | 43.1% | > 10 |  | 2.7 |  |  |  | CCCCC(Sc1nc(OCCc2ccccc2)cc(OCCc2ccccc2)n1)C(=O)O (configuration not stated) |
|  |  |  | 3 | 8 | 40 | 70.4 | 1.5 | CCCCCCC(Sc1nc(Cl)cc(Nc2cc(OCC(F)(F)F)cc(OCC(F)(F)F)c2)n1)C(=O)O (configuration not stated) |
| > 10 | 67.4% | > 10 |  |  |  |  |  | CCCCCCC(Sc1nc(Cl)cc(Oc2ccc3ncccc3c2)n1)C(=O)O (configuration not stated) |
| > 10 | 74.6% | > 10 |  |  |  |  |  | Cc1cccc(Nc2cc(Cl)nc(SC(C(=O)O)c3ccccc3)n2)c1C (configuration not stated) |
| > 10 | inactive | > 10 |  |  |  |  |  | Cc1cccc(Nc2cc(Cl)nc(SC(C)C(=O)O)n2)c1C (configuration not stated) |
| > 10 | 79.9% | > 10 |  | 28 |  |  |  | CCCCCCC(Sc1nc(Cl)cc(NCCOc2ccccc2)n1)C(=O)O (configuration not stated) |

The next lines start with the compound.

| SMILES | IC50 [1] [µM] | Activity [2] | IC50 [3] [µM] | IC50 [4] [µM] | Activity [5] [%] | Activity [6] [%] | Activity [7] [%] | IC50 [8] [µM] |
| --- | --- | --- | --- | --- | --- | --- | --- | --- |
| CCCCC(Sc1nc(OCCc2ccccc2)cc(OCCc2ccccc2)n1)C(=O)OCC (configuration not stated) | > 10 | inactive | > 10 |  | 80.1 |  |  |  |
| CC(=O)N(O)C/C=C/c1cccc(Oc2ccccc2)c1 | > 10 | inactive | > 10 |  |  |  |  |  |
| CCCCC(Sc1nc(Cl)cc(Nc2cccc(C)c2C)n1)C(=O)O (configuration not stated) | > 10 | inactive | > 10 |  |  |  |  |  |
| Cc1cccc(Nc2cc(Cl)nc(SC(C(=O)O)c3cccc4ccccc34)n2)c1C (configuration not stated) |  |  |  |  | 16.8 | 42.2 | 32.5 | 5 |
| CCCCCCC(Sc1nc(Cl)cc(NCCOc2ccccc2)n1)C(=O)OCC (configuration not stated) | > 10 | 80.7% | > 10 |  | 37.1 |  |  |  |
| CCCCCCCCC(Sc1nc(Cl)cc(Nc2cccc(C)c2C)n1)C(=O)O (configuration not stated) | > 10 | 29.8% | > 10 |  | 7 |  |  |  |
| Cc1cccc(Nc2cc(Cl)nc(SC(C)(C)C(=O)O)n2)c1C | > 10 | 83.8% | > 10 |  |  |  |  |  |
| CCCCCCC(Sc1nc(Cl)cc(Nc2ccc3ncccc3c2)n1)C(=O)O (configuration not stated) | > 10 | 59% | > 10 |  |  |  |  |  |
| Cc1cccc(Nc2cc(Cl)nc(SCC(=O)O)n2)c1C [PIRINIXIC ACID] | > 10 | inactive | > 10 |  |  |  |  |  |
| O=C(O)CSc1nc(OCCc2ccccc2)cc(OCCc2ccccc2)n1 | > 10 | 66.4% | > 10 |  | 40.6 |  |  |  |
| CCCCCCC(Sc1nc(Cl)cc(Nc2cccc(C)c2C)n1)C(=O)OCC (configuration not stated) | > 10 | inactive | > 10 |  |  |  |  |  |
